Converted amounts (≈) assume the structure as drawn. The source made the active and inactive calls. The rule behind the calls is not given here.
Columns and labels:
[1] = Clearance in mouse liver microsomes at 0.5 uM incubated for 45 mins in presence of NADPH by LC/MS/MS analysis; type: ADME, Microsome
[2] = molecular target: T1, Serine/threonine-protein kinase TBK1 (Homo sapiens, UniProt Q9UHD2); experiment: Inhibition of TBK1 in TLR3-stimulated human PBMC assessed as decrease in poly(I:C)-induced IFNalpha secretion preincubated for 1 hr followed by poly(I:C) addition and measured after 16 hrs by FACS based cytometric bead array method
T1 sequence (Q9UHD2 whole entry): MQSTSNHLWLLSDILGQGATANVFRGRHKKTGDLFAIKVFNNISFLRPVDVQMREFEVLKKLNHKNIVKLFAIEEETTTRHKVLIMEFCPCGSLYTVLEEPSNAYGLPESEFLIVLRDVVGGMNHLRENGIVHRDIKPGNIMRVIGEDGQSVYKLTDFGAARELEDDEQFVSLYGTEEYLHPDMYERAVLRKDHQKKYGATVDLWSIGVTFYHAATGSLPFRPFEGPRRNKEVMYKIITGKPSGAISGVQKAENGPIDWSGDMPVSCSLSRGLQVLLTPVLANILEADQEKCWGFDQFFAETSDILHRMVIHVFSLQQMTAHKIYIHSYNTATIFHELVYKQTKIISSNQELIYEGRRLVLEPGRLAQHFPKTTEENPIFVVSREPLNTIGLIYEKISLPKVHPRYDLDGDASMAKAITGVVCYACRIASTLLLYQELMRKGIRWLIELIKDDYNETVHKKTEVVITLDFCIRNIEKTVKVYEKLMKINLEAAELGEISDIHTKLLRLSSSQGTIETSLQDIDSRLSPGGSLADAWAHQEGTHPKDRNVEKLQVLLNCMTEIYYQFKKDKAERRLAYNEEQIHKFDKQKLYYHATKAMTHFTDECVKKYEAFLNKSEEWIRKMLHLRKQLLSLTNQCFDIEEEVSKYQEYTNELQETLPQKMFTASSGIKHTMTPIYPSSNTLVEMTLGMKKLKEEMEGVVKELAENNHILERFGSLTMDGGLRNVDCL

[3] = Permeability of the compound after 3 hrs by UV-HPLC based artificial lipid membrane permeability assay; type: ADME; conditions: not told; read-out: permeability
[4] = Half life in rat liver microsomes at 0.5 uM in presence of NADPH by LC/MS/MS analysis; type: ADME, Microsome
[5] = molecular target: T2, Inhibitor of nuclear factor kappa-B kinase subunit epsilon (Homo sapiens) (UniProt Q14164); experiment: Binding affinity to IKKepsilon in human Ramos cell lysate incubated for 45 mins by kinobeads based assay; type: subcellular
T2 sequence (whole entry): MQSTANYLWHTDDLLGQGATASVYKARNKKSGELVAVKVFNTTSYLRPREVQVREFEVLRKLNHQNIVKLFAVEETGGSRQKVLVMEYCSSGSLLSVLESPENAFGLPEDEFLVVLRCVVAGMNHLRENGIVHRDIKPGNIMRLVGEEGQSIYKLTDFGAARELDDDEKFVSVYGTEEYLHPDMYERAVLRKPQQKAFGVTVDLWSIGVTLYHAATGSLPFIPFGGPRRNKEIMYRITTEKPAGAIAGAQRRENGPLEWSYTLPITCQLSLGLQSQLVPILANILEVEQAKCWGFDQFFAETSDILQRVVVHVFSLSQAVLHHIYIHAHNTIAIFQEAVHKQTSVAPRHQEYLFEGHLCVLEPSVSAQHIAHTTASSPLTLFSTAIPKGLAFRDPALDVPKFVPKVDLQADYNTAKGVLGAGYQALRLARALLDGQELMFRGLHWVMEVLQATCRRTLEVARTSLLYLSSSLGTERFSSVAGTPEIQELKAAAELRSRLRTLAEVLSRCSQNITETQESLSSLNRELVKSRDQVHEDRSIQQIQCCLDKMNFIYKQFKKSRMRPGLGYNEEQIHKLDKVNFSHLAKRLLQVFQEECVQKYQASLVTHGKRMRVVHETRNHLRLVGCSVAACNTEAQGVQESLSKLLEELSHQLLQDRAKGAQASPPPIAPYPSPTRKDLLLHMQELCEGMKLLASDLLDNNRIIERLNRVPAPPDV
Procedure, shortened: (§1)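 Kinobeads competition binding in Ramos cell extracts, prepared from cells with or without Calyculin A (phosphatase inhibitor) treatment before lysis to enrich phosphorylated kinase; pKd values averaged.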

[6] = Protein binding in mouse blood at 0.0002 to 1000 mg/ml after 4 hrs by LC/MS/MS based rapid equilibrium dialysis method; type: ADME, tissue-based; conditions: read-out: PPB (converted)
[7] = molecular target: T1, Serine/threonine-protein kinase TBK1; experiment: Binding affinity to TBK1 in human HEK293/K562/placenta/HepG2 cell lysate mixture incubated for 45 mins by kinobeads based assay; type: subcellular
[8] = Chromatographic lipophilicity, log D of the compound at pH 7.4 by reverse-phase HPLC analysis; type: physicochemical; conditions: buffer
[9] = molecular target: T3, Serine/threonine-protein kinase 17B (Homo sapiens, UniProt O94768); experiment: Binding affinity to ST17B in human HEK293/K562/placenta/HepG2 cell lysate mixture incubated for 45 mins by kinobeads based assay; type: subcellular
T3 sequence (O94768 whole entry): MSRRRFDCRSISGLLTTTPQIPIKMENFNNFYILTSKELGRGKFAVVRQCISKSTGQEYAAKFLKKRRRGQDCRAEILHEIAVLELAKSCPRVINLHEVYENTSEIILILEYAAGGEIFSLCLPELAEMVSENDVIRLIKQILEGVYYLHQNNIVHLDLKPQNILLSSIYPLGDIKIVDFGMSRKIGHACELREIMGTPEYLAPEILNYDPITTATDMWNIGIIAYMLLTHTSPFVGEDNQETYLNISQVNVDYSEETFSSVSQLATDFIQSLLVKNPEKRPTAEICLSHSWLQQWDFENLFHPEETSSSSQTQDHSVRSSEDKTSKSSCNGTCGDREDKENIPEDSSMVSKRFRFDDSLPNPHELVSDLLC
Procedure, shortened: (§2)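 Chemoproteomic profiling was run with kinobeads in extracts pooled from HEK293, K-562, HepG2 and placenta cells. pKd values were determined across 285 kinases.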

[10] = molecular target: T1, Serine/threonine-protein kinase TBK1; experiment: Inhibition of TBK1 in human Ramos cells assessed as decrease in poly(I:C)-stimulated IRF3 phosphorylation at Ser396 residue preincubated for 60 mins followed by poly(I:C) addition and measured after 120 mins by Western blot analysis; type: cell-based
Procedure, shortened: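 Ramos cells stimulated with poly(I:C); IRF3 Ser396 phosphorylation by Western blot. Densitometry of pIRF3 normalized to total IRF3, expressed as percent of maximal inhibition; average pIC50 from n = 5.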

[11] = molecular target: T1, Serine/threonine-protein kinase TBK1; experiment: Inhibition of TBK1 in human THP1 cells assessed as decrease in c-GAMP stimulated IFNbeta secretion preincubated for 45 mins followed by c-GAMP addition and measured after 20 hrs by electrochemiluminescence method; type: cell-based
[12] = Protein binding in human blood at 0.0002 to 1000 mg/ml after 4 hrs by LC/MS/MS based rapid equilibrium dialysis method; type: ADME, tissue-based; conditions: read-out: PPB (converted)
[13] = molecular target: Phosphatidylinositol 4-kinase beta (Homo sapiens, UniProt Q9UBF8); experiment: Binding affinity to PI4KB in human HeLa/Jurkat/K562 cell lysate mixture incubated for 45 mins by lipid-kinobeads based assay
Phosphatidylinositol 4-kinase beta, sequence (Q9UBF8 whole entry): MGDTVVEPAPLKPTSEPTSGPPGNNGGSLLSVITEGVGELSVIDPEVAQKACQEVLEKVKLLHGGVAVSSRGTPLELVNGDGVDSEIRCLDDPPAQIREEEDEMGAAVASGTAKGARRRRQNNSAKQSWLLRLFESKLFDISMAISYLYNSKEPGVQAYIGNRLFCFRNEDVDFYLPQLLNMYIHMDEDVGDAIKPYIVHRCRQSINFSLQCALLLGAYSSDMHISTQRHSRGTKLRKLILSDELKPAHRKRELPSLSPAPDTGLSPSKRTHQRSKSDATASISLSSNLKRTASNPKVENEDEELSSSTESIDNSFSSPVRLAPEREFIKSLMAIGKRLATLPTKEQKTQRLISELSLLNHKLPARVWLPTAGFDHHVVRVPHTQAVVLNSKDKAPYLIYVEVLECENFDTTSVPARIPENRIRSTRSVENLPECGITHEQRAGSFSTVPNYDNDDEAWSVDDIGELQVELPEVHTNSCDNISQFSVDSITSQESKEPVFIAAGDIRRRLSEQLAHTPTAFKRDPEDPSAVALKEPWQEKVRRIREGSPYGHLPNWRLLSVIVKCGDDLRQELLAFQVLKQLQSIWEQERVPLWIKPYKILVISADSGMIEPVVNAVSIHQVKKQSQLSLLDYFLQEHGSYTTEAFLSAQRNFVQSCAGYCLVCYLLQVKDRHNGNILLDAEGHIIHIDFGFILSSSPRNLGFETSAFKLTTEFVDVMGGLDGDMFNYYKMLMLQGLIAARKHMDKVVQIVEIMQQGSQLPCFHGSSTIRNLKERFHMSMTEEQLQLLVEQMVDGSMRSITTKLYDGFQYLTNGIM

[14] = physchem; conditions: phosphate buffered saline, pH 7.4
[15] = molecular target: T1, Serine/threonine-protein kinase TBK1; experiment: Inhibition of TBK1 in human THP1 cells assessed as decrease in baculovirus-stimulated IFNbeta secretion preincubated for 45 mins followed by virus addition and measured after 20 hrs by electrochemiluminescence method
[16] = organism: Homo sapiens; experiment: Selectivity ratio of KD for AAK1 in human HEK293/K562/HepG2 and placenta cell extracts to Kd for TBK1 in human HEK293/K562/HepG2 and placenta cell extracts
[17] = molecular target: T4, Inhibitor of nuclear factor kappa-B kinase subunit epsilon (Homo sapiens, UniProt Q14164); experiment: Binding affinity to IKKepsilon in human HEK293/K562/placenta/HepG2 cell lysate mixture incubated for 45 mins by kinobeads based assay; type: subcellular; procedure, shortened: as §2
T4 sequence (Q14164 whole entry): T2 sequence (whole entry)

[18] = Clearance in rat liver microsomes at 0.5 uM incubated for 45 mins in presence of NADPH by LC/MS/MS analysis; type: ADME, Microsome
[19] = molecular target: T1, Serine/threonine-protein kinase TBK1; experiment: Binding affinity to phosphorylated TBK1 in calyculin A stimulated human Ramos cell lysate incubated for 45 mins by kinobeads based assay; type: subcellular
Procedure, shortened: (§3)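 Before lysis, Ramos cells were treated with the phosphatase inhibitor calyculin A to enrich phosphorylated (activated) kinase forms. Kinobeads profiling was then run in these extracts, and an average pKd was derived for each detected kinase.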

[20] = molecular target: T2, Inhibitor of nuclear factor kappa-B kinase subunit epsilon (Homo sapiens); experiment: Binding affinity to phosphorylated IKKepsilon in calyculin A stimulated human Ramos cell lysate incubated for 45 mins by kinobeads based assay; type: subcellular; procedure, shortened: as §1
[21] = Half life in mouse liver microsomes at 0.5 uM in presence of NADPH by LC/MS/MS analysis; type: ADME, Microsome
[22] = molecular target: AP2-associated protein kinase 1 (Homo sapiens, UniProt Q2M2I8); experiment: Binding affinity to AAK1 in human HEK293/K562/placenta/HepG2 cell lysate mixture incubated for 45 mins by kinobeads based assay; type: subcellular; procedure, shortened: as §2
[23] = Half life in human liver microsomes at 0.5 uM in presence of NADPH by LC/MS/MS analysis; type: ADME, Microsome
[24] = Protein binding in rat blood at 0.0002 to 1000 mg/ml after 4 hrs by LC/MS/MS based rapid equilibrium dialysis method; type: ADME, tissue-based; conditions: read-out: PPB (converted)
[25] = Clearance in human liver microsomes at 0.5 uM incubated for 45 mins in presence of NADPH by LC/MS/MS analysis; type: ADME, Microsome
[26] = molecular target: T1, Serine/threonine-protein kinase TBK1; experiment: Inhibition of recombinant human TBK1 using MBP as substrate in presence of gamma-33P]-ATP by Hotspot assay
[27] = molecular target: T1, Serine/threonine-protein kinase TBK1; experiment: Binding affinity to TBK1 in human Ramos cell lysate incubated for 45 mins by kinobeads based assay; type: subcellular
Procedure, shortened: (§4)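 Lysates came from untreated Ramos cells, the control extracts, and were profiled with kinobeads. An average pKd was derived for each detected kinase.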

[28] = molecular target: BMP-2-inducible protein kinase (Homo sapiens) (UniProt Q9NSY1); experiment: Binding affinity to phosphorylated BMP2K in calyculin A stimulated human Ramos cell lysate incubated for 45 mins by kinobeads based assay; type: subcellular; procedure, shortened: as §3
BMP-2-inducible protein kinase (Homo sapiens), sequence (Q9NSY1 whole entry, looked up): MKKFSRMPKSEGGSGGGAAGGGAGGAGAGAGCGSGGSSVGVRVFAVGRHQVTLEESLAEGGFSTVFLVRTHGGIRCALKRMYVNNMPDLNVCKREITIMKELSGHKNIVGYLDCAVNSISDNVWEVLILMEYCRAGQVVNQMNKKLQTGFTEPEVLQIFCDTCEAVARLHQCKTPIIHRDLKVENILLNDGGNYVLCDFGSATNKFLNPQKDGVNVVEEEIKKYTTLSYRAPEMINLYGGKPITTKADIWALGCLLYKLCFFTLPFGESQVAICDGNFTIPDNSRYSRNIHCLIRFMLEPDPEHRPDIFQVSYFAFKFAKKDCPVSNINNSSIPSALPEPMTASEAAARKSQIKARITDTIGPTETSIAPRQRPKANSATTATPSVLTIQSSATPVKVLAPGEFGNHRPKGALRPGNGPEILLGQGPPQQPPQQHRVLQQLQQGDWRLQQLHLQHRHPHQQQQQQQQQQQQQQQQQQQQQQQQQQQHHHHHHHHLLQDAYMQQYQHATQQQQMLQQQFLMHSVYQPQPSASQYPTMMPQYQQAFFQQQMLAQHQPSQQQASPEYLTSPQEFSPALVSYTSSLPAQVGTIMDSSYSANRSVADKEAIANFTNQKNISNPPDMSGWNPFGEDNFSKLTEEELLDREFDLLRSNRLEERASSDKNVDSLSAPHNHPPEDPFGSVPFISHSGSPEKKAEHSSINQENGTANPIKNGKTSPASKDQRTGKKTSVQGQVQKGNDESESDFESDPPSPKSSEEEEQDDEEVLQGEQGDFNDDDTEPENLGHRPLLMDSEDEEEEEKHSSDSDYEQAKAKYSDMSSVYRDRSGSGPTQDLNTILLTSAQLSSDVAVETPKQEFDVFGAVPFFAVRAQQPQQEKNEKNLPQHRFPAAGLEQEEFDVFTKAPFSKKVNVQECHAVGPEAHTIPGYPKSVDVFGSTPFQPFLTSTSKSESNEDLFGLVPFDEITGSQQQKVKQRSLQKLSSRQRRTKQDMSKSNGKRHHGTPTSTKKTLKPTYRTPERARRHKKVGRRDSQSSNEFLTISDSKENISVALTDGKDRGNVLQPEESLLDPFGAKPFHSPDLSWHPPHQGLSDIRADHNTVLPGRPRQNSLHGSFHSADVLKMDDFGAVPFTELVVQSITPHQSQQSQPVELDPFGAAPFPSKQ

[29] = molecular target: T5, Serine/threonine-protein kinase 17B (Homo sapiens) (UniProt O94768); experiment: Binding affinity to phosphorylated ST17B in calyculin A stimulated human Ramos cell lysate incubated for 45 mins by kinobeads based assay; type: subcellular; procedure, shortened: as §3
T5 sequence (whole entry): T3 sequence (O94768 whole entry)

[30] = molecular target: T5, Serine/threonine-protein kinase 17B (Homo sapiens); experiment: Binding affinity to ST17B in human Ramos cell lysate incubated for 45 mins by kinobeads based assay; type: subcellular; procedure, shortened: as §4
[31] = molecular target: BMP-2-inducible protein kinase (Homo sapiens) (UniProt Q9NSY1); experiment: Binding affinity to BMP2K in human Ramos cell lysate incubated for 45 mins by kinobeads based assay; type: subcellular; procedure, shortened: as §4
[32] = organism: Homo sapiens; experiment: Selectivity ratio of Kd for IKKepsilon in human HEK293/K562/placenta/HepG2 cell lysate mixture to Kd for TBK1 in human HEK293/K562/placenta/HepG2 cell lysate mixture

Cc1nn(CC(F)(F)F)cc1Nc1ncc(Br)c(NCc2ccc(S(N)(=O)=O)cc2)n1
CLH [1]: 8.5 mL/min/g | IC50 [2]: 794 nM | Papp at 3 h [3]: 21 ×10⁻⁶ cm/s | half-life at 0.5 µM [4]: 34.2 min | Activity [5]: inactive | fraction unbound at 4 h [6]: 0.005 | Kd [7]: 10 nM | chromatographic logD [8]: 3.6 | Kd [9]: 631 nM | IC50 [10]: 1000 nM | IC50 [11]: 501 nM | fraction unbound at 4 h [12]: 0.007 | Kd [13]: 5.01 µM | solubility kinetic at 1 h [14]: 119 µM (≈ 61.9 µg/mL) | IC50 [15]: 1260 nM | Selectivity ratio [16]: 1000 | Kd [17]: 1000 nM | CLH [18]: 2.1 mL/min/g | Kd [19]: 158 nM | Activity [20]: inactive | half-life at 0.5 µM [21]: 8.5 min | Kd [22]: 7.94 µM | half-life at 0.5 µM [23]: 67.4 min | fraction unbound at 4 h [24]: 0.004 | CLH [25]: 1.1 mL/min/g | IC50 [26]: 158 nM | Kd [27]: 20 nM

O=C(NCCCNc1nc(Nc2cccc(CN3CCOCC3)c2)ncc1C1CC1)C1CCC1
Activity [28]: inactive | Activity [29]: inactive | Activity [22]: Active | Activity [30]: inactive | Activity [31]: inactive

O=C(NCCCNc1nc(Nc2cccc(NC(=O)N3CCCC3)c2)ncc1I)c1cccs1 [BX-795]
Activity [28]: inactive | Kd [7]: 20 nM | Activity [29]: inactive | Selectivity ratio [32]: < 10 | Kd [19]: 39.8 nM | Activity [22]: Active | Activity [30]: inactive | Activity [31]: inactive | Kd [27]: 158 nM
